Test results from publication PMC3235361 (Biochemistry, 2011).

How the values were obtained:
[1] = test system: differentiated PC-12 cells; assay: Neuroprotection against Aβ42, MTT assay, differentiated PC-12 cells; assay type: cell-based; conditions: both isomers to a similar extent, data not shown
[2] = test system: rat primary cortical or hippocampal neurons; assay: Toxicity compared with WT Aβ across MTT and LDH assays, rat primary neurons; assay type: cell-based; conditions: 10 μM, 48 h
Procedure, shortened: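 E18 rat cortical or hippocampal neurons on poly-D-lysine in DMEM/10% FBS; 5 μM cytosine arabinoside from 24 h; treated at day 6. HFIP-treated peptide films dissolved in 60 mM NaOH, diluted in medium (final NaOH ≤6 mM), sonicated; 10 μM final, 48 h. MTT: 4 h at 37°C, stop overnight, OD; 3 experiments. LDH release: 6 experiments. 6 wells/point; normalized to NaOH-medium control; ANOVA/Tukey.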

Compound	protection against Aβ-induced toxicity, MTT (in words) [1]	toxicity compared with the WT Aβ form (in words) [2]
CC(=O)N[C@H](CC[S+](C)[O-])C(=O)O (stereo partly drawn) [Ac-D-Met(O)]	significantly protected	–
CC(=O)N[C@@H](CC[S+](C)[O-])C(=O)O (stereo partly drawn) [Ac-L-Met(O)]	significantly protected	–
[Met(O)^35]Aβ42 [Aβ42-Met(O)]	–	significantly less toxic
